{"source": "ChEMBL document CHEMBL1165947", "about": "“Synthesis and antitumor activity of 2,5-bis(3'-indolyl)-furans and 3,5-bis(3'-indolyl)-isoxazoles, nortopsentin analogues” (Bioorg Med Chem, 2010)", "type_in_all_cases": "functional, cell-based", "key": {"[1]": {"test": "Cytotoxicity against human BXF 1218L cells after 4 days by modified propidium iodide staining-based fluorescence assay", "settings": "96 h", "summary_of_the_method": "(§1)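 Cells cultured in RPMI 1640 with 10% fetal calf serum and 0.1 mg/mL gentamicin at 37 °C, 5% CO2. Cells from exponential cultures were trypsinized and plated at 4.000-20.000 cells/well by line. After 24 h recovery, compounds were added at five log-spaced concentrations (highest 100 μg/mL) for 4 days. Proliferation was read as DNA content with aqueous propidium iodide (7 μg/ml), fluorescence ex 530/em 620 nm. Points were run in triplicate.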"}, "T-24": {"tested_on": "T-24", "test": "Cytotoxicity against human T24 cells after 4 days by modified propidium iodide staining-based fluorescence assay", "settings": "T-24, 96 h", "summary_of_the_method": "as §1"}, "SF-268": {"tested_on": "SF-268", "test": "Cytotoxicity against human SF268 cells after 4 days by modified propidium iodide staining-based fluorescence assay", "settings": "SF-268, 96 h", "summary_of_the_method": "as §1"}, "HCT-116": {"tested_on": "HCT-116", "test": "Cytotoxicity against human HCT116 cells after 4 days by modified propidium iodide staining-based fluorescence assay", "settings": "HCT-116, 96 h", "summary_of_the_method": "as §1"}, "HT-29": {"tested_on": "HT-29", "test": "Cytotoxicity against human HT-29 cells after 4 days by modified propidium iodide staining-based fluorescence assay", "settings": "HT-29, 96 h", "summary_of_the_method": "as §1"}, "[2]": {"test": "Cytotoxicity against human GXF251L cells after 4 days by modified propidium iodide staining-based fluorescence assay", "settings": "GXF 251L, 96 h", "summary_of_the_method": "as §1"}, "[3]": {"test": "Cytotoxicity against human LXFL 1121L cells after 4 days by modified propidium iodide staining-based fluorescence assay", "settings": "96 h", "summary_of_the_method": "as §1"}, "[4]": {"test": "Cytotoxicity against human LXFA 289L cells after 4 days by modified propidium iodide staining-based fluorescence assay", "settings": "96 h", "summary_of_the_method": "as §1"}, "[5]": {"test": "Cytotoxicity against human LXFA 526L cells after 4 days by modified propidium iodide staining-based fluorescence assay", "settings": "96 h", "summary_of_the_method": "as §1"}, "A549": {"tested_on": "A549", "test": "Cytotoxicity against human A549 cells after 4 days by modified propidium iodide staining-based fluorescence assay", "settings": "A549, 96 h", "summary_of_the_method": "as §1"}, "[6]": {"test": "Cytotoxicity against human LXFA 629L cells after 4 days by modified propidium iodide staining-based fluorescence assay", "settings": "96 h", "summary_of_the_method": "as §1"}, "NCI-H460": {"tested_on": "NCI-H460", "test": "Cytotoxicity against human H460 cells after 4 days by modified propidium iodide staining-based fluorescence assay", "settings": "NCI-H460, 96 h", "summary_of_the_method": "as §1"}, "[7]": {"test": "Cytotoxicity against human MAXF 401NL cells after 4 days by modified propidium iodide staining-based fluorescence assay", "settings": "96 h", "summary_of_the_method": "as §1"}, "MCF7": {"tested_on": "MCF7", "test": "Cytotoxicity against human MCF7 cells after 4 days by modified propidium iodide staining-based fluorescence assay", "settings": "MCF7, 96 h", "summary_of_the_method": "as §1"}, "[8]": {"test": "Cytotoxicity against human MEXF 276L cells after 4 days by modified propidium iodide staining-based fluorescence assay", "settings": "MEXF276L, 96 h", "summary_of_the_method": "as §1"}, "[9]": {"test": "Cytotoxicity against human MEXF 462NL cells after 4 days by modified propidium iodide staining-based fluorescence assay", "settings": "96 h", "summary_of_the_method": "as §1"}, "[10]": {"test": "Cytotoxicity against human MEXF 520L cells after 4 days by modified propidium iodide staining-based fluorescence assay", "settings": "96 h", "summary_of_the_method": "as §1"}, "[11]": {"test": "Cytotoxicity against human 899L cells after 4 days by modified propidium iodide staining-based fluorescence assay", "settings": "96 h", "summary_of_the_method": "as §1"}, "OVCAR-3": {"tested_on": "OVCAR-3", "test": "Cytotoxicity against human OVCAR-3 cells after 4 days by modified propidium iodide staining-based fluorescence assay", "settings": "OVCAR-3, 96 h", "summary_of_the_method": "as §1"}, "[12]": {"test": "Cytotoxicity against human 1657L cells after 4 days by modified propidium iodide staining-based fluorescence assay", "settings": "96 h", "summary_of_the_method": "as §1"}, "PANC-1": {"tested_on": "PANC-1", "test": "Cytotoxicity against human PANC1 cells after 4 days by modified propidium iodide staining-based fluorescence assay", "settings": "PANC-1, 96 h", "summary_of_the_method": "as §1"}, "CWR22R": {"tested_on": "CWR22R", "test": "Cytotoxicity against human 22Rv1 cells after 4 days by modified propidium iodide staining-based fluorescence assay", "settings": "22Rv1, 96 h", "summary_of_the_method": "as §1"}, "DU-145": {"tested_on": "DU-145", "test": "Cytotoxicity against human DU145 cells after 4 days by modified propidium iodide staining-based fluorescence assay", "settings": "DU-145, 96 h", "summary_of_the_method": "as §1"}, "LNCaP": {"tested_on": "LNCaP", "test": "Cytotoxicity against human LNCAP cells after 4 days by modified propidium iodide staining-based fluorescence assay", "settings": "96 h", "summary_of_the_method": "as §1"}, "[13]": {"test": "Cytotoxicity against human PC3M cells after 4 days by modified propidium iodide staining-based fluorescence assay", "settings": "PC-3M, 96 h", "summary_of_the_method": "as §1"}, "[14]": {"test": "Cytotoxicity against human 1752L cells after 4 days by modified propidium iodide staining-based fluorescence assay", "settings": "96 h", "summary_of_the_method": "as §1"}, "[15]": {"test": "Cytotoxicity against human 1781L cells after 4 days by modified propidium iodide staining-based fluorescence assay", "settings": "96 h", "summary_of_the_method": "as §1"}, "[16]": {"test": "Cytotoxicity against human RXF 486L cells after 4 days by modified propidium iodide staining-based fluorescence assay", "settings": "96 h", "summary_of_the_method": "as §1"}, "[17]": {"test": "Cytotoxicity against human UXF 1138L cells after 4 days by modified propidium iodide staining-based fluorescence assay", "settings": "96 h", "summary_of_the_method": "as §1"}, "P388": {"tested_on": "P388", "test": "Cytotoxicity against mouse P388 cells"}}}
{"smiles": "Cn1cc(-c2cc(-c3cn(C)c4ccccc34)on2)c2ccccc21", "values": [{"measurement": "IC50", "setting": "[1]", "result": 20, "unit": "µg/mL"}, {"measurement": "IC50", "setting": "T-24", "result": 40.6, "unit": "µg/mL"}, {"measurement": "IC50", "setting": "SF-268", "result": 24.6, "unit": "µg/mL"}, {"measurement": "IC50", "setting": "HCT-116", "result": 29.5, "unit": "µg/mL"}, {"measurement": "IC50", "setting": "HT-29", "result": 32.7, "unit": "µg/mL"}, {"measurement": "IC50", "setting": "[2]", "result": 7.2, "unit": "µg/mL"}, {"measurement": "IC50", "setting": "[3]", "result": 21, "unit": "µg/mL"}, {"measurement": "IC50", "setting": "[4]", "result": 18.7, "unit": "µg/mL"}, {"measurement": "IC50", "setting": "[5]", "result": 11.5, "unit": "µg/mL"}, {"measurement": "IC50", "setting": "A549", "result": 5.1, "unit": "µg/mL"}, {"measurement": "IC50", "setting": "[6]", "result": 4.2, "unit": "µg/mL"}, {"measurement": "IC50", "setting": "NCI-H460", "result": 18.4, "unit": "µg/mL"}, {"measurement": "IC50", "setting": "[7]", "result": 28.8, "unit": "µg/mL"}, {"measurement": "IC50", "setting": "MCF7", "result": 21.5, "unit": "µg/mL"}, {"measurement": "IC50", "setting": "[8]", "result": 13.3, "unit": "µg/mL"}, {"measurement": "IC50", "setting": "[9]", "result": 37.8, "unit": "µg/mL"}, {"measurement": "IC50", "setting": "[10]", "result": 24.1, "unit": "µg/mL"}, {"measurement": "IC50", "setting": "[11]", "result": 14.9, "unit": "µg/mL"}, {"measurement": "IC50", "setting": "OVCAR-3", "result": 11.1, "unit": "µg/mL"}, {"measurement": "IC50", "setting": "[12]", "result": 29.9, "unit": "µg/mL"}, {"measurement": "IC50", "setting": "PANC-1", "result": 8.8, "unit": "µg/mL"}, {"measurement": "IC50", "setting": "CWR22R", "result": 14.1, "unit": "µg/mL"}, {"measurement": "IC50", "setting": "DU-145", "result": 18.3, "unit": "µg/mL"}, {"measurement": "IC50", "setting": "LNCaP", "result": 11.5, "unit": "µg/mL"}, {"measurement": "IC50", "setting": "[13]", "result": 28.1, "unit": "µg/mL"}, {"measurement": "IC50", "setting": "[14]", "result": 24.2, "unit": "µg/mL"}, {"measurement": "IC50", "setting": "[15]", "result": 38.7, "unit": "µg/mL"}, {"measurement": "IC50", "setting": "[16]", "result": 29.3, "unit": "µg/mL"}, {"measurement": "IC50", "setting": "[17]", "result": 4.8, "unit": "µg/mL"}]}
{"smiles": "Cn1c(-c2cn(C)c3cc(Br)ccc23)cnc1-c1cn(C)c2cc(Br)ccc12", "note": "[N-METHYL NORTOPSENTIN A]", "values": [{"measurement": "IC50", "setting": "P388", "result": 800, "unit": "nM"}]}
